Experimental data gathered from unrelated publications.
Lines come from different studies, so protocols differ. Values after ≈ are worked out from the molar mass of the structure shown.

SMILES	target or system	test	system	setting	measurement	result
COc1ccc(NC(=O)c2c(Nc3ccccc3)sc(C#N)c2NC(=O)CNc2ccccc2Cl)cc1	HCT-116	cell growth or viability, SRB	–	0.1 µM, 48 h	viability	64.3%
O=C(O)CN1C(=O)/C(=C/c2c3ccccc3c(-c3ccc(N(c4ccccc4)c4ccccc4)cc3)c3ccccc23)SC1=S	Streptococcus mutans	microbial killing, broth dilution	ATCC25175	–	MBC	> 1000 µg/mL
O=C1O[C@H]([C@@H](O)CO)C(O)=C1O	–	DPPH scavenging, absorbance	–	15 min	EC50	34 µM
O=C1NC(=S)N/C1=C\c1ccc(-c2ccc(N(c3ccccc3)c3ccccc3)cc2)c2ccccc12	Streptococcus mutans	microbial killing, broth dilution	ATCC25175	–	MBC	> 1000 µg/mL
COc1ccc(NC(=O)c2c(Nc3ccccc3)sc(C#N)c2NC(=O)CNc2ccc([N+](=O)[O-])cc2)cc1	HCT-116	cell growth or viability, SRB	–	1 nM, 48 h	viability	103%
O=C(O)CN1C(=O)/C(=C/c2ccc(-c3ccc(N(c4ccccc4)c4ccccc4)cc3)c3ccccc23)SC1=S	Streptococcus mutans	microbial growth, broth dilution	ATCC25175	–	MIC	1000 µg/mL (≈ 1750 µM)
COc1ccc(NC(=O)c2c(Nc3ccccc3)sc(C#N)c2NC(=O)CNc2ccc(C)cc2)cc1	HCT-116	cell growth or viability, SRB	–	100 µM, 48 h	viability	60.3%
CCCN(c1ccc(F)cc1)c1c(-c2ccccn2)nc2ccccn12	Leishmania infantum	parasite growth	–	5 days, intracellular, amastigote	EC50	1.58 µM
COc1ccc(NC(=O)c2c(Nc3ccccc3)sc(C#N)c2NC(=O)CNc2ccc(OC)c(OC)c2)cc1	HCT-116	cell growth or viability, SRB	–	1 µM, 48 h	viability	65.2%
COc1ccc(/C=C/c2coc3ccc(OC)cc3c2=O)cc1	HSC-2	cell growth or viability, MTT	–	7 h	CC50	20 µM
COc1ccc(NC(=O)c2c(Nc3ccccc3)sc(C#N)c2NC(=O)CNc2ccc(Cl)cc2)cc1	HCT-116	cell growth or viability, SRB	–	100 µM, 48 h	viability	33.5%
COc1cccc(-c2nc3ccccn3c2Nc2ccc(F)cc2)n1	Leishmania infantum	parasite growth	–	5 days, intracellular, amastigote	EC50	> 63.1 µM
O=C(O)CN1C(=O)/C(=C/c2c3ccccc3c(-c3ccc(N(c4ccccc4)c4ccccc4)cc3)c3ccccc23)NC1=S	Streptococcus mutans	microbial killing, broth dilution	ATCC25175	–	MBC	> 1000 µg/mL
Cc1ccc2nc(-c3ccccn3)c(CN(CC(C)C)c3cccc(C(F)(F)F)c3)n2c1	Leishmania infantum	parasite growth	–	intracellular, amastigote	EC50	3.16 µM
O=C(O)CN1C(=O)/C(=C/c2ccc(-c3ccc(N(c4ccccc4)c4ccccc4)cc3)c3ccccc23)NC1=S	Streptococcus mutans	microbial killing, broth dilution	ATCC25175	–	MBC	> 1000 µg/mL
COc1ccc(NC(=O)c2c(Nc3ccccc3)sc(C(=O)NN=Cc3ccc(Br)cc3)c2NC(C)=O)cc1	HCT-116	cell growth or viability, SRB	–	1 µM, 48 h	viability	72.8%
O=C(O)CN1C(=O)/C(=C/c2ccc(-c3ccc(N(c4ccccc4)c4ccccc4)cc3)cc2)SC1=S	Streptococcus mutans	microbial growth, broth dilution	ATCC25175	–	MIC	1000 µg/mL (≈ 1910 µM)
COc1ccc(NC(=O)c2c(Nc3ccccc3)sc(C(=O)NN=Cc3ccc(C)cc3)c2NC(C)=O)cc1	HCT-116	cell growth or viability, SRB	–	1 µM, 48 h	viability	76.4%
COc1ccc2nc(-c3cc(N(C)C)ccn3)c(N(C)c3ccc(F)cc3)n2c1	Leishmania infantum	parasite growth	–	intracellular, amastigote	EC50	1.58 µM
COc1ccc(NC(=O)c2c(Nc3ccccc3)sc(C(=O)NN=Cc3ccc(Cl)cc3)c2NC(C)=O)cc1	HCT-116	cell growth or viability, SRB	–	1 nM, 48 h	viability	101%
COc1cc(OC)cc(-c2c(-c3ccccn3)nc3n2CCC3)c1	Leishmania infantum	parasite growth	–	5 days, intracellular, amastigote	EC50	1.26 µM
Cc1c(C)c2c(c(C)c1O)CCC(C)(C(=O)O)O2 (centres unmarked)	–	lipid peroxidation, inhibitor	–	–	IC50	107 µg/mL (≈ 427 µM)
CN(C)C(=O)c1ccc(-c2c(-c3ccccn3)nc3n2CCC3)cc1	Leishmania infantum	parasite growth	–	5 days, intracellular, amastigote	EC50	39.8 µM
O=C1NC(=S)N/C1=C\c1ccc(-c2ccc(N(c3ccccc3)c3ccccc3)cc2)cc1	Streptococcus pyogenes	microbial killing, broth dilution	ATCC19615	–	MBC	> 1000 µg/mL
Fc1ccc(NCc2c(-c3ccccn3)nc3ccccn23)cc1	Leishmania infantum	parasite growth	–	5 days, intracellular, amastigote	EC50	12.6 µM
O=C1NC(=S)S/C1=C\c1ccc(-c2ccc(N(c3ccccc3)c3ccccc3)cc2)c2ccccc12	Streptococcus mutans	microbial killing, broth dilution	ATCC25175	–	MBC	> 1000 µg/mL
N#Cc1ccc(-c2c(-c3ccccn3)nc3n2CCC3)cc1	Leishmania infantum	parasite growth	–	5 days, intracellular, amastigote	EC50	31.6 µM
COc1ccc2occ(/C=C/c3cc(OC)c(OC)c(OC)c3)c(=O)c2c1	HSC-2	cell growth or viability, MTT	–	6.7 h	CC50	50 µM
NC(=O)N1c2ccccc2C=Cc2ccccc21	–	MES seizures	rat	intraperitoneal	ED50	6.5 mg/kg
